From PMC7416570 (ACS chemical biology, 2020)
“Also recorded” adds a separate entry of the source. Where no end group is shown, it is not given here.

T1: hPD-L2* (Homo sapiens, UniProt Q9BQ51)
T1 sequence (Q9BQ51 20-220): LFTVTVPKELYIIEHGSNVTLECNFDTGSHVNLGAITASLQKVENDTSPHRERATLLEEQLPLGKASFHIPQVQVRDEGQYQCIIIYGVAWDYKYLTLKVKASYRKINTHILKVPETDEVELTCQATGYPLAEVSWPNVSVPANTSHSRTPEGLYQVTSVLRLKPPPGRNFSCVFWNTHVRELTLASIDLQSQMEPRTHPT

B1: mPD-1: extracellular domain of murine PD-1 (L25 to S157, C83S) with HA tag and His tag (protein)
chain: MALEVPNGPWRSLTFYPAWLTVSEGANATFTCSLSNWSEDLMLNWNRLSPSNQTEKQAAFSNGLSQPVQDARFQIIQLPNRHDFHMNILDTRRNDSGIYLCGAISLHPKAKIEESPGAELVVTERILETSTRYPS
modifications: left off: HA tag (…), C-terminal, kept | His tag, C-terminal, state not stated

Columns and labels:
[1] = Serum stability of [35S]-SPAM read out by binding to hPD-L1; type: in vitro ADME; settings: [35S]-labeled SPAM, 25% human serum, 37 °C, up to eight hours
[2] = molecular target: mPD-L1 (Mus musculus, UniProt Q9EP73); test: Radiolabeled binding assay on immobilized mPD-L1; settings: radioactive binding assay
Procedure, shortened: (§1)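 Peptide mRNA was translated in rabbit reticulocyte lysate with [35S]-methionine (2 μCi per 10 pmol template, 30 °C, 1 h). The resulting fusions were purified on oligo-dT agarose and tested for pull-down by the immobilized target protein, read as bead-retained radioactivity.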

[3] = molecular target: T1, hPD-L2*; test: Radiolabeled binding assay on immobilized hPD-L2*; settings: radioactive binding assay
Procedure, shortened: as §1

[4] = molecular target: hPD-L1 expressed on CHO-hPD-L1 cells (Homo sapiens, UniProt Q9NZQ7); test: Antibody competition by flow cytometry, CHO-hPD-L1; type: cell-based; settings: pre-treatment 0–20 μM
[5] = molecular target: T2, hPD-L1 (Homo sapiens, UniProt Q9NZQ7); test: Radiolabeled binding assay on immobilized hPD-L1; settings: for effect of mutation on hPD-L1 binding (alanine scanning): [35S]-labeled SPAM variants, binding normalized to [35S]-SPAM, n=3
[6] = molecular target: hPD-L1/mPD-1 interaction (Homo sapiens, UniProt Q9NZQ7); test: ELISA/IP assay of the hPD-L1/mPD-1 interaction; type: biochemical; settings: 10 μM SPAM, hPD-L1 and mPD-1 100 nM
[7] = molecular target: T2, hPD-L1; test: Radiolabeled binding assay on immobilized hPD-L1*; settings: radioactive binding assay
Procedure, shortened: as §1

[8] = molecular target: T2, hPD-L1; settings: read-out: previously reported KD values PD-1/hPD-L1; cited from earlier work

Sequence of mPD-L1 (Q9EP73 19-239 limits assumed): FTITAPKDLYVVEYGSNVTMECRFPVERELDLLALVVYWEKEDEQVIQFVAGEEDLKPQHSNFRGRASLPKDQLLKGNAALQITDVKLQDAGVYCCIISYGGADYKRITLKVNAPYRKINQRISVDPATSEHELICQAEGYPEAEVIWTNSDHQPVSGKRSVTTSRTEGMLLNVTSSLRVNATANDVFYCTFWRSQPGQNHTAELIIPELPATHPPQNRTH

| Molecule | effect of mutation on hPD-L1 binding (alanine scanning) [5] | further results |
| --- | --- | --- |
| C#CC[C@H](NC(=O)CNC(=O)[C@H](CO)NC(=O)[C@H](C)NC(=O)[C@H](Cc1ccc(O)cc1)NC(=O)[C@H](Cc1c[nH]cn1)NC(=O)[C@H](CC(C)C)NC(=O)[C@@H](NC(=O)[C@H](Cc1c[nH]c2ccccc12)NC(=O)[C@H](Cc1ccccc1)NC(=O)[C@H](CCCCN)NC(=O)[C@H](CC(N)=O)NC(=O)[C@H](CC(C)C)NC(=O)[C@@H](NC(=O)[C@H](Cc1c[nH]cn1)NC(=O)[C@H](CC(=O)O)NC(=O)[C@H](CC(C)C)NC(=O)[C@H](Cc1ccccc1)NC(=O)[C@@H](NC(=O)[C@@H]1CCCN1C(=O)[C@@H](N)CCSC)[C@@H](C)CC)[C@@H](C)CC)[C@@H](C)CC)C(N)=O (stereo in doubt) [SPAM] |  | loss of binding to hPD-L1 after incubation in human serum [1]: ~ 25%; [35S]-labeled SPAM binding to mPD-L1 [2]: no significant binding; also recorded: not pulled-down; also recorded: essentially no binding; [35S]-labeled SPAM binding to hPD-L2* [3]: no significant binding; also recorded: essentially no binding; blocking of Fluorescein-16373 binding to CHO-hPD-L1 ([4]; 50 nM FAM-16373, flow cytometry): blocking; blocking of Fluorescein-16377 binding to CHO-hPD-L1 ([4]; 50 nM FAM-16377, flow cytometry): blocking; [35S]-labeled SPAM binding to immobilized hPD-L1 ([5]; 75 pmol hPD-L1 on streptavidin agarose, 4 °C, 1 h): efficiently pulled-down; disruption of PD-1 binding to hPD-L1 at 10 μM [6]: almost completely disrupted; [35S]-labeled SPAM binding to hPD-L1* [7]: captured |
| A18: SPAM variant with glycine substituted for alanine at position 18 (MPIFLDHILNKFWILHYGGSGSSG; also: [35S]-labeled methionine, peptide-RNA fusion) | completely abolished |  |
| D6A: SPAM variant with alanine substituted at position 6 (MPIFLAHILNKFWILHYAGSGSSG; also: [35S]-labeled methionine, peptide-RNA fusion) | completely abolished |  |
| F4A: SPAM variant with alanine substituted at position 4 (MPIALDHILNKFWILHYAGSGSSG; also: [35S]-labeled methionine, peptide-RNA fusion) | little or no significant influence |  |
| F12A: SPAM variant with alanine substituted at position 12 (MPIFLDHILNKAWILHYAGSGSSG; also: [35S]-labeled methionine, peptide-RNA fusion) | completely abolished |  |
| H7A: SPAM variant with alanine substituted at position 7 (MPIFLDAILNKFWILHYAGSGSSG; also: [35S]-labeled methionine, peptide-RNA fusion) | completely abolished |  |
| H16A: SPAM variant with alanine substituted at position 16 (MPIFLDHILNKFWILAYAGSGSSG; also: [35S]-labeled methionine, peptide-RNA fusion) | completely abolished |  |
| I3A: SPAM variant with alanine substituted at position 3 (MPAFLDHILNKFWILHYAGSGSSG; also: [35S]-labeled methionine, peptide-RNA fusion) | little or no significant influence |  |
| I8A: SPAM variant with alanine substituted at position 8 (MPIFLDHALNKFWILHYAGSGSSG; also: [35S]-labeled methionine, peptide-RNA fusion) | little or no significant influence |  |
| I14A: SPAM variant with alanine substituted at position 14 (MPIFLDHILNKFWALHYAGSGSSG; also: [35S]-labeled methionine, peptide-RNA fusion) | completely abolished |  |
| K11A: SPAM variant with alanine substituted at position 11 (MPIFLDHILNAFWILHYAGSGSSG; also: [35S]-labeled methionine, peptide-RNA fusion) | completely abolished |  |
| L5A: SPAM variant with alanine substituted at position 5 (MPIFADHILNKFWILHYAGSGSSG; also: [35S]-labeled methionine, peptide-RNA fusion) | little or no significant influence |  |
| L9A: SPAM variant with alanine substituted at position 9 (MPIFLDHIANKFWILHYAGSGSSG; also: [35S]-labeled methionine, peptide-RNA fusion) | little or no significant influence |  |
| L15A: SPAM variant with alanine substituted at position 15 (MPIFLDHILNKFWIAHYAGSGSSG; also: [35S]-labeled methionine, peptide-RNA fusion) | completely abolished |  |
| MRIFAVFIFMTYWHLLNA [hPD-L1 signal peptide, reference compound] |  | binding of hPD-L1 signal peptide-mRNA fusion to hPD-L1 beads ([5]; streptavidin agarose beads loaded with 1.1 μM hPD-L1 (1,100 pmol)): some binding |
| N10A: SPAM variant with alanine substituted at position 10 (MPIFLDHILAKFWILHYAGSGSSG; also: [35S]-labeled methionine, peptide-RNA fusion) | completely abolished |  |
| P2A: SPAM variant with alanine substituted at position 2 (MAIFLDHILNKFWILHYAGSGSSG; also: [35S]-labeled methionine, peptide-RNA fusion) | decreased levels of hPD-L1 binding |  |
| W13A: SPAM variant with alanine substituted at position 13 (MPIFLDHILNKFAILHYAGSGSSG; also: [35S]-labeled methionine, peptide-RNA fusion) | completely abolished |  |
| B1 |  | Kd [8]: 4 to 8 µM |
